Compound activity deposited in PubChem BioAssay by several laboratories.
Shown are actives, neighbours in structure and some others; about 1.5% of the full set was active somewhere.
Pemphigus Ab inh: blocks pemphigus antibody binding to human desmoglein-3; DSG3-coupled beads, scFv-anti-DSG3-GFP binding, flow cytometry; hits give low values; binding (percent of control), % at 10 µM; 310,000 tested, 0.48% active; AID 588358;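 active = binding more than 3 SD below its plate's average and above zero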;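 also: hits lower antibody fragment binding to DSG3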
LANA-H2A inh: blocks KSHV LANA binding to histone H2A/H2B | Q9QR71 | cell-free LANA-H2A/H2B peptide, fluorescence polarization | inhibition, % (no concentration beside the values) | 320,000 tested, 0.6% active | AID 2629; in the data active = inhibition mostly above about 10%, no sharp cut-off; inactive = mostly below about 6.7%
T cell modulator: T cell immune modulators affecting CD8 T cell-vesicle binding; AID 2052; 330,000 tested, 0.068% active; 2C CD8+ T cell-vesicle binding, flow cytometry; hits give low values; response (vesicle binding), % at 7 µM;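 active = response, share of CD8 T cells binding vesicles, and their 90th percentile fluorescence all below set limits, cut at about 80% in these data, passing the limit was not always enough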;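 also: values below 100% mean blocked vesicle binding to the CD8+ T cells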
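Material: 2C TCR transgenic mouse naive CD8+ T cells, MACS-purified. Also added: QL9-charged Drosophila Ld/ICAM-1/B7-1 vesicles. Timing: binding 1.5 h at 37 °C. Measured by: high-throughput flow cytometry with anti-B7-1 and anti-CD8 staining. Read-out: percent CD8+ FL2 mean versus row control. Controls: Unloaded micro-vesicles (low), QL9 vesicles with 0.7% DMSO (high).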
HDAC3 inhib: blocks human histone deacetylase 3; recombinant HDAC3, fluorogenic peptide/trypsin coupled, fluorescence; 320,000 tested, 0.15% active; inhibition, % at 8.3 µM; in the data active = inhibition above about 26%, passing the limit was not always enough
Arr AP2 block: human beta-arrestin and AP2 interaction inhibition; inhibition, % at 10 µM; FITC-arrestin peptide / GST-AP2 beads, flow cytometry; AP2 beta2 appendage carries R879A mutation; 340,000 tested, 0.31% active;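 active = inhibition above a set limit, near 3 SD of compounds lacking own fluorescence, cut at about 54% in these data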
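System: GST-AP2 R879A bound to glutathione beads, E. coli-expressed. Also added: 50 nM FITC-arrestin peptide. Schedule: compound with beads 12 min RT, then probe 1 h RT. Signal: bead flow cytometry, FITC channel. Read-out basis: percent response.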
Arr AP2 CP1: inhibitors of human beta-arrestin and AP2 interaction; shares compounds with Arr AP2 block; GST-AP2 beads, FITC arrestin peptide binding, flow cytometry; GST-fused beta2-adaptin appendage, R879A mutant; inhibition, % at 10 µM; 1,300 tested, 2% active; AID 504908;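 active = inhibition above a set limit, roughly 3 SD of non-fluorescent compound noise, cut at about 38% in these data; inactive = inhibition at or below that limit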;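 also: loss of bead fluorescence from 50 nM FITC arrestin peptide bound to appendage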
GST GSH counter: GST-GSH bead binding interference, counter-screen. GST-fluorescein binding to GSH beads, fluorescence. shares compounds with Arr AP2 block. inhibition, % at 10 µM. 1,300 tested, 2% active;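 active = inhibition above 50%, about 3 SD of the inhibition seen with non-fluorescent compounds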;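 also: fluorescein maleimide labelled GST captured on 4 micron glutathione beads; higher means more loss of bead fluorescence from quenching or blocked binding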
Each line names hits and unclear results; the compound was inactive in the other large screens (follow-up assays come after a bar, where shown).

O=S(=O)(c1cccc(-c2cn3cccnc3n2)c1)N1CCCCCC1	Arr AP2 block 61 | Arr AP2 CP1 inactive | GST GSH counter inactive
O=C(NCCc1ccccc1)c1cc2sccc2n1Cc1ccccc1	none (no result: Pemphigus Ab inh)
O=C(c1ccccc1Cl)N1CCC(O)(c2cccnc2)CC1	none
COc1ccccc1NC(=O)COC(=O)CCC(=O)c1cccs1	none (no result: LANA-H2A inh, T cell modulator, HDAC3 inhib)
CCN1CCCC1CN(Cc1cc2c(C)cc(C)cc2[nH]c1=O)C(=O)NC1CCCCC1 (stereo not drawn)	none | Arr AP2 CP1 inactive | GST GSH counter inactive
O=C(Nc1ccc(OC(F)F)cc1)c1cc(S(=O)(=O)N2CCOCC2)ccc1N1CCCC1	none (no result: LANA-H2A inh, T cell modulator, HDAC3 inhib) | Arr AP2 CP1 inactive | GST GSH counter inactive
Cc1ccc2cc(CN(CCCN3CCOCC3)C(=O)NC3CCCCC3)c(=O)[nH]c2c1C	none | Arr AP2 CP1 inactive | GST GSH counter inactive
Cc1cccc2cc(CN(CCN3CCCC3)C(=O)NC3CCCCC3)c(=O)[nH]c12	none | Arr AP2 CP1 inactive | GST GSH counter inactive
O=C(N/N=C/c1cccn1-c1ccccc1)c1ccncc1	Arr AP2 block 58 | Arr AP2 CP1 inactive | GST GSH counter inactive
O=C(NC1CC2CCCC(C1)N2C(=S)NCCc1ccccc1)C1CC1 (stereo not drawn)	Arr AP2 block 56 | Arr AP2 CP1 inactive | GST GSH counter inactive
Cc1ccc(-c2nnn(CC(=O)N(c3ccccc3)C(C(=O)NCC3CCCO3)c3ccc(F)cc3)n2)o1 (stereo not drawn)	Arr AP2 block 66 | Arr AP2 CP1 inactive | GST GSH counter inactive
COc1ccc(/C=C2\C(=O)NCC(=O)N2Cc2ccccc2)cc1	none
O=C(CSc1nc2ncc(Br)cc2[nH]1)c1ccc([N+](=O)[O-])cc1	none
COc1ccc(NC(=O)CSc2ccc3nnc(-c4ccccn4)n3n2)cc1OC	none
COc1cc(NC(=O)Cc2ccc(S(=O)(=O)N3CCOCC3)s2)c(OC)cc1Cl	none
CCOC(=O)C1=C(COC(=O)Cc2c(F)cccc2Cl)NC(=O)NC1C (stereo not drawn)	none (no result: Pemphigus Ab inh) | Arr AP2 CP1 inactive | GST GSH counter inactive
CC(=O)c1ccc(NC(=O)CCSCCC(=O)Nc2ccc(C(C)=O)cc2)cc1	none (no result: Pemphigus Ab inh)
COc1ccc(Cl)cc1NS(=O)(=O)c1cccc(C(=O)NCC2(N(C)C)CCCCC2)c1	none | Arr AP2 CP1 inactive | GST GSH counter inactive
CCOc1cc(N2CCOCC2)c(OCC)cc1NS(=O)(=O)c1ccc2c(c1)CC(=O)N2	none (no result: LANA-H2A inh, T cell modulator, HDAC3 inhib, Arr AP2 block)
O=C(CSc1ccc(-c2ccc(Br)cc2)nn1)NC1CCCC1	none
CCN1C(=O)c2ccccc2Sc2ccc(C(=O)NCCCN(CC(C)C)CC(C)C)cc21	none
c1ccc(-c2cnnc(SCc3cn4cccnc4n3)n2)cc1	Arr AP2 block 60 | Arr AP2 CP1 inactive | GST GSH counter inactive
COCc1c(C(=O)OCC(=O)NCc2ccco2)oc2ccccc12	none
COc1ccc(-c2nc(CCl)cs2)cc1OC	Arr AP2 block 54 | Arr AP2 CP1 inactive | GST GSH counter inactive
CCCCN(C(=O)C1CC(=O)N(c2ccc3c(c2)OCCO3)C1)c1c(N)n(CCC)c(=O)[nH]c1=O (stereo not drawn)	none (no result: Pemphigus Ab inh)
CC(C)(C)c1ccc(C(=O)NCC(=O)NNC(=O)c2ccccc2O)cc1	Arr AP2 block 77 | Arr AP2 CP1 inactive | GST GSH counter inactive
Cc1ccc(F)cc1CNC(=O)C1CCC(=O)N(CCc2ccccc2)C1 (stereo not drawn)	none | Arr AP2 CP1 inactive | GST GSH counter inactive
Oc1c(CNc2ccccc2)cc(COCc2ccccc2)c2cccnc12	Arr AP2 block 55 (no result: LANA-H2A inh, HDAC3 inhib) | Arr AP2 CP1 inactive | GST GSH counter inactive
Cc1nn(-c2ccccn2)c2c1C(c1ccsc1)C1=C(CCCC1=O)N2 (stereo not drawn)	Arr AP2 block 105 | Arr AP2 CP1 inactive | GST GSH counter inactive
CCSc1nnc(NC(=O)C2CSC3(C)CCC(=O)N23)s1 (stereo not drawn)	Pemphigus Ab inh inconclusive, Arr AP2 block 60 | Arr AP2 CP1 inactive | GST GSH counter inactive
COC(=O)[C@]1(Cc2ccccc2)N[C@H](CN(C)C(=O)C2CCCCC2)[C@@H]2C(=O)N(C)C(=O)[C@@H]21	none (no result: LANA-H2A inh, HDAC3 inhib)
COCCN1C(=O)/C(=C/c2ccc(N3CCCC3)cc2C)SC1=S	Arr AP2 block 103 | Arr AP2 CP1 inactive | GST GSH counter inactive
